How the values were obtained:
Oryctolagus cuniculus [1] = test: Biodistribution pattern of [123I]- ligand was evaluated in muscle of anesthetized rabbit after Intravenous injection of 50 uCi after 2 hr; format: ADME, organism-based, Muscle tissue; conditions: in vivo
Summary of the method: (§1)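 Male New Zealand white rabbits, 2.5–3.5 kg, anesthetized with 5 mg/kg xylazine plus 30 mg/kg ketamine im. Each received 50 uCi radioligand (specific activity > 5000 Ci/mmol) iv via ear vein. Animals were killed with 200 mg/kg pentobarbital im at the set time. Blood was drawn by intracardiac puncture and organs weighed. Gamma counting was decay-corrected, expressed as %ID x kg body weight/g tissue, mean ± SEM, n = 3/time point.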

Oryctolagus cuniculus [2] = test: Biodistribution pattern of [123I]- ligand was evaluated in lung of anesthetized rabbit after Intravenous injection of 50 uCi after 24 hr; format: ADME, organism-based; conditions: in vivo; summary of the method: as §1
Oryctolagus cuniculus [3] = test: Biodistribution pattern of [123I]- ligand was evaluated in right ventricular muscle of anesthetized rabbit after Intravenous injection of 50 uCi after 6 hr; format: ADME, organism-based, Muscle tissue; conditions: in vivo
Summary of the method: (§2)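 Male New Zealand white rabbits (2.5–3.5 kg), anesthetized with xylazine 5 mg/kg plus ketamine 30 mg/kg im, given 50 µCi radioligand (specific activity >5000 Ci/mmol) iv via ear vein. Euthanized at set times by pentobarbital 200 mg/kg im, n = 3/time point. Organs removed and weighed, gamma-counted, decay/weight corrected; expressed as % ID x kg body weight/g tissue, mean ± SEM.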

Oryctolagus cuniculus [4] = test: Biodistribution pattern of [123I]- ligand was evaluated in kidney of anesthetized rabbit after Intravenous injection of 50 uCi after 30 min; format: ADME, organism-based; conditions: in vivo, 0.5 h; summary of the method: as §1
Oryctolagus cuniculus [5] = test: Biodistribution pattern of [123I]- ligand was evaluated in lung of anesthetized rabbit after Intravenous injection of 50 uCi after 5 min; format: ADME, organism-based; conditions: in vivo; summary of the method: as §1
Oryctolagus cuniculus [6] = test: Biodistribution pattern of [123I]- ligand was evaluated in left ventricular muscle of anesthetized rabbit after Intravenous injection of 50 uCi after 1 hr; format: ADME, organism-based, Muscle tissue; conditions: in vivo; summary of the method: as §1
Oryctolagus cuniculus [7] = test: Biodistribution pattern of [123I]- ligand was evaluated in fat of anesthetized rabbit after Intravenous injection of 50 uCi after 2 hr; format: ADME, organism-based, Adipose tissue; conditions: in vivo; summary of the method: as §1
Oryctolagus cuniculus [8] = test: Cerebral biodistribution pattern of [123I]- ligand was evaluated in striatum of anesthetized rabbit after Intravenous injection of 50 uCi after 24 hr; format: ADME, organism-based; conditions: in vivo; summary of the method: as §2
Oryctolagus cuniculus [9] = test: Biodistribution pattern of [123I]- ligand was evaluated in left ventricular muscle of anesthetized rabbit after Intravenous injection of 50 uCi after 24 hr; format: ADME, organism-based, Muscle tissue; conditions: in vivo; summary of the method: as §1
Oryctolagus cuniculus [10] = test: Biodistribution pattern of [123I]- ligand was evaluated in blood of anesthetized rabbit after Intravenous injection of 50 uCi after 4 hr; format: ADME, organism-based; conditions: in vivo; summary of the method: as §1
Oryctolagus cuniculus [11] = test: Biodistribution pattern of [123I]- ligand was evaluated in spleen of anesthetized rabbit after Intravenous injection of 50 uCi after 5 min; format: ADME, organism-based; conditions: in vivo; summary of the method: as §2
Oryctolagus cuniculus [12] = test: Cerebral biodistribution pattern of [123I]- ligand was evaluated in frontal cortex of anesthetized rabbit after Intravenous injection of 50 uCi after 4 hr; format: ADME, organism-based; conditions: in vivo; summary of the method: as §2
Oryctolagus cuniculus [13] = test: Cerebral biodistribution pattern of [123I]- ligand was evaluated in thalamus of anesthetized rabbit after Intravenous injection of 50 uCi after 30 min; format: ADME, organism-based; conditions: in vivo, 0.5 h; summary of the method: as §2
Oryctolagus cuniculus [14] = test: Biodistribution pattern of [123I]- ligand was evaluated in left ventricular muscle of anesthetized rabbit after Intravenous injection of 50 uCi after 5 min; format: ADME, organism-based, Muscle tissue; conditions: in vivo; summary of the method: as §1
Oryctolagus cuniculus [15] = test: Biodistribution pattern of [123I]- ligand was evaluated in fat of anesthetized rabbit after Intravenous injection of 50 uCi after 4 hr; format: ADME, organism-based, Adipose tissue; conditions: in vivo; summary of the method: as §1
Oryctolagus cuniculus [16] = test: Biodistribution pattern of [123I]- ligand was evaluated in lung of anesthetized rabbit after Intravenous injection of 50 uCi after 1 hr; format: ADME, organism-based; conditions: in vivo; summary of the method: as §1
Oryctolagus cuniculus [17] = test: Biodistribution pattern of [123I]- ligand was evaluated in left atrial muscle of anesthetized rabbit after Intravenous injection of 50 uCi after 2 hr; format: ADME, organism-based, Muscle tissue; conditions: in vivo; summary of the method: as §1
Oryctolagus cuniculus [18] = test: Biodistribution pattern of [123I]- ligand was evaluated in liver of anesthetized rabbit after Intravenous injection of 50 uCi after 6 hr; format: ADME, organism-based; conditions: in vivo; summary of the method: as §1
Oryctolagus cuniculus [19] = test: Biodistribution pattern of [123I]- ligand was evaluated in spleen of anesthetized rabbit after Intravenous injection of 50 uCi after 4 hr; format: ADME, organism-based; conditions: in vivo; summary of the method: as §2
Oryctolagus cuniculus [20] = test: Biodistribution pattern of [123I]- ligand was evaluated in blood of anesthetized rabbit after Intravenous injection of 50 uCi after 24 hr; format: ADME, organism-based; conditions: in vivo; summary of the method: as §1
Oryctolagus cuniculus [21] = test: Biodistribution pattern of [123I]- ligand was evaluated in right atrial muscle of anesthetized rabbit after Intravenous injection of 50 uCi after 1 hr; format: ADME, organism-based, Muscle tissue; conditions: in vivo; summary of the method: as §2
Oryctolagus cuniculus [22] = test: Biodistribution pattern of [123I]- ligand was evaluated in right ventricular muscle of anesthetized rabbit after Intravenous injection of 50 uCi after 24 hr; format: ADME, organism-based, Muscle tissue; conditions: in vivo; summary of the method: as §2
Oryctolagus cuniculus [23] = test: Biodistribution pattern of [123I]- ligand was evaluated in muscle of anesthetized rabbit after Intravenous injection of 50 uCi after 5 min; format: ADME, organism-based, Muscle tissue; conditions: in vivo; summary of the method: as §2
Oryctolagus cuniculus [24] = test: Biodistribution pattern of [123I]- ligand was evaluated in kidney of anesthetized rabbit after Intravenous injection of 50 uCi after 6 hr; format: ADME, organism-based; conditions: in vivo; summary of the method: as §1
Oryctolagus cuniculus [25] = test: Biodistribution pattern of [123I]- ligand was evaluated in blood of anesthetized rabbit after Intravenous injection of 50 uCi after 5 min; format: ADME, organism-based; conditions: in vivo; summary of the method: as §1
Oryctolagus cuniculus [26] = test: Biodistribution pattern of [123I]- ligand was evaluated in muscle of anesthetized rabbit after Intravenous injection of 50 uCi after 6 hr; format: ADME, organism-based, Muscle tissue; conditions: in vivo; summary of the method: as §2
Oryctolagus cuniculus [27] = test: Biodistribution pattern of [123I]- ligand was evaluated in intestine of anesthetized rabbit after Intravenous injection of 50 uCi after 5 min; format: ADME, organism-based; conditions: in vivo; summary of the method: as §1
Oryctolagus cuniculus [28] = test: Cerebral biodistribution pattern of [123I]- ligand was evaluated in frontal cortex of anesthetized rabbit after Intravenous injection of 50 uCi after 2 hr; format: ADME, organism-based; conditions: in vivo; summary of the method: as §2
Oryctolagus cuniculus [29] = test: Biodistribution pattern of [123I]- ligand was evaluated in liver of anesthetized rabbit after Intravenous injection of 50 uCi after 5 min; format: ADME, organism-based; conditions: in vivo; summary of the method: as §1
Oryctolagus cuniculus [30] = test: Cerebral biodistribution pattern of [123I]- ligand was evaluated in hypothalamus of anesthetized rabbit after Intravenous injection of 50 uCi after 6 hr; format: ADME, organism-based; conditions: in vivo; summary of the method: as §2
Oryctolagus cuniculus [31] = test: Cerebral biodistribution pattern of [123I]- ligand was evaluated in frontal cortex of anesthetized rabbit after Intravenous injection of 50 uCi after 6 hr; format: ADME, organism-based; conditions: in vivo; summary of the method: as §2
Oryctolagus cuniculus [32] = test: Cerebral biodistribution pattern of [123I]- ligand was evaluated in thalamus of anesthetized rabbit after Intravenous injection of 50 uCi after 2 hr; format: ADME, organism-based; conditions: in vivo; summary of the method: as §2
Oryctolagus cuniculus [33] = test: Biodistribution pattern of [123I]- ligand was evaluated in kidney of anesthetized rabbit after Intravenous injection of 50 uCi after 4 hr; format: ADME, organism-based; conditions: in vivo; summary of the method: as §1
Oryctolagus cuniculus [34] = test: Cerebral biodistribution pattern of [123I]- ligand was evaluated in hypothalamus of anesthetized rabbit after Intravenous injection of 50 uCi after 5 min; format: ADME, organism-based; conditions: in vivo; summary of the method: as §2
Oryctolagus cuniculus [35] = test: Biodistribution pattern of [123I]- ligand was evaluated in left atrial muscle of anesthetized rabbit after Intravenous injection of 50 uCi after 1 hr; format: ADME, organism-based, Muscle tissue; conditions: in vivo; summary of the method: as §1
Oryctolagus cuniculus [36] = test: Biodistribution pattern of [123I]- ligand was evaluated in left atrial muscle of anesthetized rabbit after Intravenous injection of 50 uCi after 6 hr; format: ADME, organism-based, Muscle tissue; conditions: in vivo; summary of the method: as §1
Oryctolagus cuniculus [37] = test: Biodistribution pattern of [123I]- ligand was evaluated in muscle of anesthetized rabbit after Intravenous injection of 50 uCi after 1 hr; format: ADME, organism-based, Muscle tissue; conditions: in vivo; summary of the method: as §1
Oryctolagus cuniculus [38] = test: Biodistribution pattern of [123I]- ligand was evaluated in blood of anesthetized rabbit after Intravenous injection of 50 uCi after 2 hr; format: ADME, organism-based; conditions: in vivo; summary of the method: as §1

- ID x kg of body weight/g of tissue (Oryctolagus cuniculus [1]): 0.05%
- ID x kg of body weight/g of tissue (Oryctolagus cuniculus [2]): 0.18%
- ID x kg of body weight/g of tissue (Oryctolagus cuniculus [3]): 0.08%
- ID x kg of body weight/g of tissue (Oryctolagus cuniculus [4]): < 0.29%
- ID x kg of body weight/g of tissue (Oryctolagus cuniculus [5]): 5.75%
- ID x kg of body weight/g of tissue (Oryctolagus cuniculus [6]): 0.2%
- ID x kg of body weight/g of tissue (Oryctolagus cuniculus [7]): 0.04%
- ID x kg of body weight/g of tissue (Oryctolagus cuniculus [8]): 0.02%
- ID x kg of body weight/g of tissue (Oryctolagus cuniculus [9]): 0.02%
- ID x kg of body weight/g of tissue (Oryctolagus cuniculus [10]): 0.01%
- ID x kg of body weight/g of tissue (Oryctolagus cuniculus [11]): 0.39%
- ID x kg of body weight/g of tissue (Oryctolagus cuniculus [12]): 0.06%
- ID x kg of body weight/g of tissue (Oryctolagus cuniculus [13]): < 0.1%
- ID x kg of body weight/g of tissue (Oryctolagus cuniculus [14]): 0.52%
- ID x kg of body weight/g of tissue (Oryctolagus cuniculus [15]): 0.02%
- ID x kg of body weight/g of tissue (Oryctolagus cuniculus [16]): 1.43%
- ID x kg of body weight/g of tissue (Oryctolagus cuniculus [17]): 0.17%
- ID x kg of body weight/g of tissue (Oryctolagus cuniculus [18]): 0.03%
- ID x kg of body weight/g of tissue (Oryctolagus cuniculus [19]): 0.1%
- ID x kg of body weight/g of tissue (Oryctolagus cuniculus [20]): 0.01%
- ID x kg of body weight/g of tissue (Oryctolagus cuniculus [21]): < 0.13%
- ID x kg of body weight/g of tissue (Oryctolagus cuniculus [22]): 0.02%
- ID x kg of body weight/g of tissue (Oryctolagus cuniculus [23]): 0.08%
- ID x kg of body weight/g of tissue (Oryctolagus cuniculus [24]): 0.04%
- ID x kg of body weight/g of tissue (Oryctolagus cuniculus [25]): 0.03%
- ID x kg of body weight/g of tissue (Oryctolagus cuniculus [26]): 0.04%
- ID x kg of body weight/g of tissue (Oryctolagus cuniculus [27]): 0.16%
- ID x kg of body weight/g of tissue (Oryctolagus cuniculus [28]): 0.09%
- ID x kg of body weight/g of tissue (Oryctolagus cuniculus [29]): 0.14%
- ID x kg of body weight/g of tissue (Oryctolagus cuniculus [30]): 0.03%
- ID x kg of body weight/g of tissue (Oryctolagus cuniculus [31]): 0.05%
- ID x kg of body weight/g of tissue (Oryctolagus cuniculus [32]): 0.05%
- ID x kg of body weight/g of tissue (Oryctolagus cuniculus [33]): 0.05%
- ID x kg of body weight/g of tissue (Oryctolagus cuniculus [34]): 0.25%
- ID x kg of body weight/g of tissue (Oryctolagus cuniculus [35]): 0.16%
- ID x kg of body weight/g of tissue (Oryctolagus cuniculus [36]): 0.1%
- ID x kg of body weight/g of tissue (Oryctolagus cuniculus [37]): 0.07%
- ID x kg of body weight/g of tissue (Oryctolagus cuniculus [38]): 0.01%
SMILES: CC(C)(/C=C/I)NC[C@H](O)COc1cccc2[nH]c3ccccc3c12

From ChEMBL document CHEMBL1129275, “Synthesis and in vitro and in vivo characteristics of an iodinated analogue of the beta-adrenoceptor antagonist carazolol” (J Med Chem, 1996)
